In ChEMBL document CHEMBL1128495, “Synthetic chemical diversity: solid phase synthesis of libraries of C2 symmetric inhibitors of HIV protease containing diamino diol and diamino alcohol cores” (J Med Chem, 1995) one finds IC50 and inhibition data, which are given here for 10 compounds.

What is called IC50 is the point on the concentration scale where inhibition reaches its midpoint. Low readings indicate inhibition by little substance, high ones a need for much substance. As usually defined, the inhibition is the share of the control response that was lost under treatment. Lower therefore signals little suppression.

For test [1], the target named is Human immunodeficiency virus type 1 protease (Human immunodeficiency virus 1, UniProt Q72874). Put plainly: Inhibition of HIV protease. In short, it runs like this: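 Fluorometric HIV protease activity assay on unpurified samples. Concentrations were calculated from the weight of unpurified material, with no correction for impurities. Each sample was tested at 3–5 concentrations where feasible, and IC50 was derived from the percent-inhibition data.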

The target in test [2] is Human immunodeficiency virus type 1 protease (Human immunodeficiency virus 1) (UniProt Q72874). The experiment in a line: Inhibitory activity against HIV Protease at a dose of 0.5 nM. In short, it runs like this:
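Fluorometric HIV protease activity assay run on an unpurified sample. Concentration was based on the weight of unpurified material, with no correction for impurities. Percent inhibition was read at a single concentration of 0.5 nM.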

In turn, `CC(C)[C@H](NC(=O)CC1NC(=O)NC1=O)C(=O)N[C@@H](Cc1ccccc1)[C@@H](O)[C@H](O)[C@H](Cc1ccccc1)NC(=O)[C@@H](NC(=O)CC1NC(=O)NC1=O)C(C)C` (some centres undefined) displayed an IC50 in test [1] of 9.6 nM. In test [2], this compound had an inhibition of 33%.

As for `CC(C)[C@H](NC(=O)Cc1csc(N)n1)C(=O)N[C@@H](Cc1ccccc1)C[C@H](O)[C@H](Cc1ccccc1)NC(=O)[C@@H](NC(=O)Cc1csc(N)n1)C(C)C`, the IC50 in test [1] was less than 1 nM. This compound registered an inhibition in test [2] of 40%.

In turn, `CC(C)[C@H](NC(=O)C(O)(c1ccccc1)c1ccccc1)C(=O)N[C@@H](Cc1ccccc1)C[C@H](O)[C@H](Cc1ccccc1)NC(=O)[C@@H](NC(=O)C(O)(c1ccccc1)c1ccccc1)C(C)C` displayed a 50% inhibitory concentration (IC50) in test [1] of 160 nM.

Take `CC(C)[C@H](NC(=O)C(O)(c1ccccc1)c1ccccc1)C(=O)N[C@@H](Cc1ccccc1)[C@@H](O)[C@H](O)[C@H](Cc1ccccc1)NC(=O)[C@@H](NC(=O)C(O)(c1ccccc1)c1ccccc1)C(C)C`: the 50% inhibitory concentration (IC50) in test [1] was found to be 6400 nM.

Take `Cc1nc(C)c(C(=O)N[C@H](C(=O)N[C@@H](Cc2ccccc2)C[C@H](O)[C@H](Cc2ccccc2)NC(=O)[C@@H](NC(=O)c2sc(C)nc2C)C(C)C)C(C)C)s1`: 13 nM corresponded to half-maximal inhibition in test [1] (IC50).

The compound `Cc1nc(C)c(C(=O)N[C@H](C(=O)N[C@@H](Cc2ccccc2)[C@@H](O)[C@H](O)[C@H](Cc2ccccc2)NC(=O)[C@@H](NC(=O)c2sc(C)nc2C)C(C)C)C(C)C)s1` showed an IC50 in test [1] of 860 nM.

Take `CC(C)[C@H](NC(=O)CC1NC(=O)NC1=O)C(=O)N[C@@H](Cc1ccccc1)C[C@H](O)[C@H](Cc1ccccc1)NC(=O)[C@@H](NC(=O)CC1NC(=O)NC1=O)C(C)C` (some centres undefined): the half-maximal inhibitory concentration (IC50) in test [1] was less than 1 nM. For the same compound, the inhibition in test [2] amounted to 43%.

In the case of `CC(C)[C@H](NC(=O)CSc1ncccn1)C(=O)N[C@@H](Cc1ccccc1)C[C@H](O)[C@H](Cc1ccccc1)NC(=O)[C@@H](NC(=O)CSc1ncccn1)C(C)C`, the IC50 in test [1] is less than 1 nM.

In test [1], `CC(C)[C@H](NC(=O)Cc1csc(N)n1)C(=O)N[C@@H](Cc1ccccc1)[C@@H](O)[C@H](O)[C@H](Cc1ccccc1)NC(=O)[C@@H](NC(=O)Cc1csc(N)n1)C(C)C` gave a half-inhibitory concentration (IC50) of 12 nM. This lies in the double-digit nanomolar range.

`COc1cc(CC(=O)N[C@H](C(=O)N[C@@H](Cc2ccccc2)C[C@H](O)[C@H](Cc2ccccc2)NC(=O)[C@@H](NC(=O)Cc2cc(OC)c(OC)c(OC)c2)C(C)C)C(C)C)cc(OC)c1OC`: the 50% inhibitory concentration (IC50) in test [1] is less than 1 nM. Moreover, the inhibition in test [2] was determined as 71%.
